Data reported in ChEMBL document CHEMBL5674883, “The Heterochromatin Landscape in Migrating Cells and the Importance of H3K27me3 for Associated Transcriptome Alterations” (Cells, 2018).

What was measured:
Format in all cases: cell-based
[1] = biological target: T1, RNA polymerase II (Mus musculus) (UniProt P08775+Q8CFI7+P97760+A0A3Q4L2S8+Q80UW8+P61219+P62488+Q923G2+P60898+O08740+Q63871+P62876); assay: Inhibition of RNA polymerase II in mouse B16-F1 migrating cells assessed as fold change in Dnttip2-RNA stability at 0.1 mM measured by ChIP-seq analysis relative to control cells
Outline: (§1)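 Mouse B16-F1 melanoma cells grown to confluence on fibronectin in DMEM/10% FCS at 37 °C, 7% CO2. Migration induced by multiple scratches and 3 h incubation; unscratched controls. DRB 0.1 mM added 3 h before lysis. RNA from poly A-selected mRNA was sequenced (RNA-seq, three replicates per DRB group). Fold change computed for DRB-treated migrating vs DRB-treated control cells; cutoffs fold change >1.3, FDR <0.05.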

[2] = biological target: T1, RNA polymerase II (Mus musculus); assay: Inhibition of RNA polymerase II in mouse B16-F1 migrating cells assessed as fold change in Tmsb10-RNA stability at 0.1 mM measured by […] analysis relative to control cells
[3] = biological target: T1, RNA polymerase II (Mus musculus); assay: Inhibition of RNA polymerase II in mouse B16-F1 migrating cells assessed as fold change in Eri3-RNA stability at 0.1 mM measured by ChIP-seq analysis relative to control cells
[4] = biological target: T1, RNA polymerase II (Mus musculus); assay: Inhibition of RNA polymerase II in mouse B16-F1 migrating cells assessed as fold change in Otud6b-RNA stability at 0.1 mM measured by […] analysis relative to control cells
[5] = biological target: T1, RNA polymerase II (Mus musculus); assay: Inhibition of RNA polymerase II in mouse B16-F1 migrating cells assessed as fold change in Nae1-RNA stability at 0.1 mM measured by ChIP-seq analysis relative to control cells
[6] = biological target: T1, RNA polymerase II (Mus musculus); assay: Inhibition of RNA polymerase II in mouse B16-F1 migrating cells assessed as fold change in Lamp2-RNA stability at 0.1 mM measured by ChIP-seq analysis relative to control cells
[7] = biological target: T1, RNA polymerase II (Mus musculus); assay: Inhibition of RNA polymerase II in mouse B16-F1 migrating cells assessed as fold change in Xpo1-RNA stability at 0.1 mM measured by […] analysis relative to control cells
[8] = biological target: T1, RNA polymerase II (Mus musculus); assay: Inhibition of RNA polymerase II in mouse B16-F1 migrating cells assessed as fold change in G6pc3-RNA stability at 0.1 mM measured by ChIP-seq analysis relative to control cells; outline: as §1
[9] = biological target: T1, RNA polymerase II (Mus musculus); assay: Inhibition of RNA polymerase II in mouse B16-F1 migrating cells assessed as fold change in Alkbh8-RNA stability at 0.1 mM measured by […] analysis relative to control cells
[10] = biological target: T1, RNA polymerase II (Mus musculus); assay: Inhibition of RNA polymerase II in mouse B16-F1 migrating cells assessed as fold change in Nek7-RNA stability at 0.1 mM measured by ChIP-seq analysis relative to control cells
[11] = biological target: T1, RNA polymerase II (Mus musculus); assay: Inhibition of RNA polymerase II in mouse B16-F1 migrating cells assessed as fold change in Fth1-RNA stability at 0.1 mM measured by ChIP-seq analysis relative to control cells
[12] = biological target: T1, RNA polymerase II (Mus musculus); assay: Inhibition of RNA polymerase II in mouse B16-F1 migrating cells assessed as fold change in Phf20l1-RNA stability at 0.1 mM measured by […] analysis relative to control cells
[13] = biological target: Histone-lysine N-methyltransferase EZH2 (Mus musculus) (UniProt Q61188); assay: Inhibition of EZH2 in mouse B16-F1 migrating cells assessed as fold change in H3K27me3-buffered regulated Map3k1-mRNA expression at 3 uM measured by […] analysis relative to control cells
Outline: (§2)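 Confluent B16-F1 cells on fibronectin-coated plates, cultured at 37 °C and 7% CO2, were scratched at multiple sites to induce migration. They were then held 3 h in growth medium containing 3 µM GSK343, with the inhibitor added 3 h before lysis. Unscratched cells served as controls. Poly A mRNA was analysed by RNA-seq (n=3 GSK343, n=5 controls). Linear models removed batch effects, and buffered genes were those altered only under GSK343 (FDR <0.05, fold change >1.3).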

[14] = biological target: Histone-lysine N-methyltransferase EZH2 (Mus musculus) (UniProt Q61188); assay: Inhibition of EZH2 in mouse B16-F1 migrating cells assessed as fold change in H3K27me3-buffered regulated Nup37-mRNA expression at 3 uM measured by […] analysis relative to control cells; outline: as §2
[15] = biological target: Histone-lysine N-methyltransferase EZH2 (Mus musculus) (UniProt Q61188); assay: Inhibition of EZH2 in mouse B16-F1 migrating cells assessed as fold change in H3K27me3-independent regulated Aldoc-mRNA expression at 3 uM measured by ChIP-seq analysis relative to control cells
Outline: (§3)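 Confluent B16-F1 cells on fibronectin-coated plates were scratched at multiple sites, washed once with DMEM and left to migrate 3 h in growth medium (37 °C, 7% CO2); unscratched cells served as control. GSK343 (3 µM) was added 3 h before lysis. Poly A mRNA was sequenced (RNA-seq), with 5 replicates for untreated and 3 for treated cells. Differential expression was called by linear model with batch correction, at FDR <0.05 and fold change ≥1.3.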

[16] = biological target: Histone-lysine N-methyltransferase EZH2 (Mus musculus) (UniProt Q61188); assay: Inhibition of EZH2 in mouse B16-F1 migrating cells assessed as fold change in H3K27me3-buffered regulated Kcnj14-mRNA expression at 3 uM measured by ChIP-seq analysis relative to control cells; outline: as §2
[17] = biological target: Histone-lysine N-methyltransferase EZH2 (Mus musculus) (UniProt Q61188); assay: Inhibition of EZH2 in mouse B16-F1 migrating cells assessed as fold change in H3K27me3-buffered regulated Hs3st1-mRNA expression at 3 uM measured by […] analysis relative to control cells; outline: as §2
[18] = biological target: Histone-lysine N-methyltransferase EZH2 (Mus musculus) (UniProt Q61188); assay: Inhibition of EZH2 in mouse B16-F1 migrating cells assessed as fold change in H3K27me3-dependent regulated Espnl-mRNA expression at 3 uM measured by […] analysis relative to control cells; outline: as §3
[19] = biological target: Histone-lysine N-methyltransferase EZH2 (Mus musculus) (UniProt Q61188); assay: Inhibition of EZH2 in mouse B16-F1 migrating cells assessed as fold change in H3K27me3-buffered regulated Paxbp1-mRNA expression at 3 uM measured by […] analysis relative to control cells; outline: as §2
[20] = biological target: Histone-lysine N-methyltransferase EZH2 (Mus musculus) (UniProt Q61188); assay: Inhibition of EZH2 in mouse B16-F1 migrating cells assessed as fold change in H3K27me3-buffered regulated Spag1-mRNA expression at 3 uM measured by […] analysis relative to control cells; outline: as §3
[21] = biological target: Histone-lysine N-methyltransferase EZH2 (Mus musculus) (UniProt Q61188); assay: Inhibition of EZH2 in mouse B16-F1 migrating cells assessed as fold change in H3K27me3-buffered regulated Gabre-mRNA expression at 3 uM measured by ChIP-seq analysis relative to control cells; outline: as §2
[22] = biological target: Histone-lysine N-methyltransferase EZH2 (Mus musculus) (UniProt Q61188); assay: Inhibition of EZH2 in mouse B16-F1 migrating cells assessed as fold change in H3K27me3-independent regulated Dusp10-mRNA expression at 3 uM measured by […] analysis relative to control cells; outline: as §3
[23] = biological target: Histone-lysine N-methyltransferase EZH2 (Mus musculus) (UniProt Q61188); assay: Inhibition of EZH2 in mouse B16-F1 migrating cells assessed as fold change in H3K27me3-independent regulated Fam214b-mRNA expression at 3 uM measured by […] analysis relative to control cells; outline: as §3
[24] = biological target: Histone-lysine N-methyltransferase EZH2 (Mus musculus) (UniProt Q61188); assay: Inhibition of EZH2 in mouse B16-F1 migrating cells assessed as fold change in H3K27me3-dependent regulated Pxdc1-mRNA expression at 3 uM measured by […] analysis relative to control cells; outline: as §3

Histone-lysine N-methyltransferase EZH2 (Mus musculus), sequence (Q61188 whole entry): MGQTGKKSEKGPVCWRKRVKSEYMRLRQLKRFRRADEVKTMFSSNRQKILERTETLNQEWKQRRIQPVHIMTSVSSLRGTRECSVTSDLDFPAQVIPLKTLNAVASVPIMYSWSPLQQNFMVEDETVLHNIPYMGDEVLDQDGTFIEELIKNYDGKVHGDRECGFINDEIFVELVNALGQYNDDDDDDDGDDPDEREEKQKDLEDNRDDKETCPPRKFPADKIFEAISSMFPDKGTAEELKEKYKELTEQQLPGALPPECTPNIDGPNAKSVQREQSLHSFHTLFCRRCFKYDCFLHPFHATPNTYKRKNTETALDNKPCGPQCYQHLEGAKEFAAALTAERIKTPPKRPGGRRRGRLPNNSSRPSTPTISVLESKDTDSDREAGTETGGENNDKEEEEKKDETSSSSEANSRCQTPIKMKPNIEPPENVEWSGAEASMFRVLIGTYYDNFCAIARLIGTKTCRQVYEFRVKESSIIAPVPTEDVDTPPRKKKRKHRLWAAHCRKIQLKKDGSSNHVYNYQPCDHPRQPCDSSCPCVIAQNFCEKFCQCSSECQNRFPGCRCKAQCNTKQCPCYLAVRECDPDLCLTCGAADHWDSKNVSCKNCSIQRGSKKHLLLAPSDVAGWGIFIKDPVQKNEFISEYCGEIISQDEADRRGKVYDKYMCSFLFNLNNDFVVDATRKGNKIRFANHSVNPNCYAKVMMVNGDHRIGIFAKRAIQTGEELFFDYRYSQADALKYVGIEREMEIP

Q: Which results are given for `OC[C@H]1O[C@@H](n2cnc3cc(Cl)c(Cl)cc32)[C@H](O)[C@@H]1O`?
A: log2FC [1]: -0.87; log2FC [2]: 0.62; log2FC [3]: 0.38; log2FC [4]: -0.6; log2FC [5]: -0.43; log2FC [6]: -0.43; log2FC [7]: -0.58; log2FC [8]: 0.51; log2FC [9]: -0.55; log2FC [10]: -0.66; log2FC [11]: 0.6; log2FC [12]: -0.65

Q: With `CCCc1cc(C)[nH]c(=O)c1CNC(=O)c1cc(-c2ccnc(N3CCN(C)CC3)c2)cc2c1cnn2C(C)C` as the molecule, how does the log2FC [13] read?
A: -0.53

Q: And the log2FC [14]?
A: -0.38

Q: And the log2FC [15]?
A: 0.69

Q: And the log2FC [16]?
A: 1.07

Q: What about the log2FC [17] of the same molecule?
A: 0.78

Q: And the log2FC [18]?
A: 0.55

Q: What about the log2FC [19] of the same molecule?
A: -0.55

Q: And the log2FC [20]?
A: -0.78

Q: And the log2FC [21]?
A: -0.84

Q: And the log2FC [22]?
A: 0.57

Q: And the log2FC [23]?
A: 0.53

Q: And the log2FC [24]?
A: -0.09
